# Screens (PubChem BioAssay)
# This is a sample that favours compounds with a hit; in the whole collection about 2.4% have one here.
# Env fusion inh = blocks HIV Env-driven cell-cell fusion | HeLa-JRFL Env/CEM21 cell fusion, luciferase | inhibition, % at 12.3 µM | 360,000 tested, 1.1% active;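 active = mean replicate inhibition score of at least 50 and every replicate individually at or above 50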;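 note: 0% = plate neutral controls and 100% = maraviroc near 300 nM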
# dFosB activator = enhances mouse delta FosB homodimer DNA binding; P13346; purified delta FosB, TAMRA-CDK5 oligo fluorescence polarization; percent of positive-control signal above neutral wells; activation, % at 25 µM; 340,000 tested, 0.99% active;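 active = mean activation above about 17%, with every replicate also reaching it, limit read from the data, passing the limit was not always enough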
# Target sequence (P13346 whole entry, looked up): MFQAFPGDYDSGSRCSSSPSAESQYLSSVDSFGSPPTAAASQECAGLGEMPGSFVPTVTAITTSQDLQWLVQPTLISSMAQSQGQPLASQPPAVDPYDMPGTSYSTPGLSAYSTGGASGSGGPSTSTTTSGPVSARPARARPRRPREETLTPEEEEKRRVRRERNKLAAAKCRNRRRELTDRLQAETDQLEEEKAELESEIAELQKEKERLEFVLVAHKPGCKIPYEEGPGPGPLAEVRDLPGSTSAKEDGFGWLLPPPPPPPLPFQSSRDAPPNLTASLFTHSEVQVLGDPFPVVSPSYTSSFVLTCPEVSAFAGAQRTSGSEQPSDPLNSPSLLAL
# Cneo AK release = Cryptococcus neoformans lysis via adenylate kinase release; C. neoformans lysis, adenylate kinase release luminescence, 4 h; normalised: neutral wells 0, clomiphene wells 100; lysis activity, % at 15 µM; 360,000 tested, 0.2% active;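 active = mean lysis activity across replicates of at least 80%, whatever share of replicates individually reach that level; inactive = mean lysis activity below 80%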
#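 Material – log-phase Cryptococcus neoformans yeast cells · Input – 5 × 10^6 yeast cells/mL · Medium – fresh YPD growth medium · Doses – single compound concentration per well · Timing – static 4 h at 37 °C with compound, 1 h detection · Detection – adenylate kinase release luminescence · Read-out – signal increase indicating cell lysis · Control set – Clomiphene as positive lysis control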
# INS-1E GSIS act = primary screen for activators of insulin secretion dependent on glucose, INS-1E cells, GLuc reporter luminescence; 370,000 tested, 0.61% active; activation, % at 16.6 µM; INS-1E GLuc reporter insulin secretion, 2-3 h; AID 743287;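 active = lowest replicate activation of at least 40%, so every replicate reaches that level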;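 note: 0% = median of neutral control wells and 100% = median of IBMX positive control wells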
# Rtt109 HAT inh = blocks Candida albicans Rtt109/Vps75 acetyltransferase activity. Q5AAJ8. purified Rtt109/Vps75, ThioGlo CoA-SH fluorescence, 4 h. inhibition, % at 34.9 µM. 330,000 tested, 0.16% active. AID 540336;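 active = inhibition of at least 50% in every replicate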
# miR-122 sensor = miR-122 inhibition in Huh7 cells; 340,000 tested, 0.3% active; activation (reporter increase), % at 12.5 µM; AID 602342; Huh7 miR-122 Renilla luciferase sensor, 48 h; neutral wells = 0, positive control = 100;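 active = mean replicate activation score at least 90 and every replicate individually at or above 90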;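 note: higher luciferase means less miR-122 activity so hits act as miR-122 inhibitors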
# * = called active by the depositor; . = not tested or not shown; ! = not confirmed by another sample; [ ] = dose if it differs, or a comment.
SMILES,Env fusion inh,dFosB activator,Cneo AK release,INS-1E GSIS act,Rtt109 HAT inh,miR-122 sensor
CC(=O)Nc1c(C(=O)NCc2ccccc2)nnn1Cc1ccccc1,.,-5,0,.,3,1
COc1ccc(NC(=O)Cc2csc(NC(=O)Nc3ccccc3OC)n2)cc1,19,.,-1,.,.,1
CO[C@H]1CN(C)C(=O)c2ccc(NS(=O)(=O)C3CCCCC3)cc2OC[C@@H](C)NC[C@@H]1C,.,.,.,13,.,.
C[C@H]1CN([C@@H](C)CO)C(=O)c2cc(NC(=O)Cn3cnnn3)ccc2O[C@H]1CN(C)Cc1ccc(-c2ccccc2)cc1,-15[16.7 µM],.,9,18,.,-1[16.7 µM]
CCCCCCCCN1[C@@H](CC(=O)OC)c2cc(C(F)(F)F)ccc2S1(=O)=O,15,-2,-1,-39,3,-2
Cc1noc(C)c1S(=O)(=O)N(C)C[C@H]1OCCCC[C@H](C)Oc2ccc(NC(=O)Nc3ccc(C(F)(F)F)cc3)cc2C(=O)N([C@@H](C)CO)C[C@@H]1C,66*[16.7 µM],.,0,7,.,2[16.7 µM]
CC(C)N1CCc2c(sc(NC(=O)c3ccc(S(=O)(=O)N4CCc5ccccc54)cc3)c2C(N)=O)C1,.,55*,29,.,2,.
CC(=O)N[C@@H]1CC[C@@H](CCNC(=O)C2CC2)O[C@@H]1CO,-1[16.7 µM],.,6,-13,.,-6[16.7 µM]
OCCNc1c2ccccc2nc2ccccc12,16,20*,.,-7,-80,.
C/C=C/c1ccc2c(c1)O[C@H](CN(C)C(=O)NCCC)[C@H](C)CN([C@@H](C)CO)S2(=O)=O,36[16.7 µM],.,-8,15,.,-38[16.7 µM]
C=CCC[C@@H](Cc1ccc(F)cc1)C(=O)OC[C@@H](NC(=O)[C@H](CC=C)CC(=O)NCCO)C(C)(C)C,102*,-16,4,-14,-5,-5
CCCCn1c(N)c(N(Cc2ccccc2OC)C(=O)c2cc(CC)c(C)s2)c(=O)[nH]c1=O,.,-5,3,6,18,7
C[C@@H]1CN([C@@H](C)CO)C(=O)c2c(c3ccccc3n2C)-c2ccccc2CO[C@H]1CN(C)S(=O)(=O)c1ccc(C#N)cc1,69*,.,2,-2,.,-8
COc1cccc(NC(=O)C[C@H]2CC[C@@H]3[C@@H](COc4ccc(NC(=O)C5CCCCC5)cc4C(=O)N3C)O2)c1,-10[16.7 µM],.,-2,7,.,-4[16.7 µM]
C[C@@H]1CN([C@H](C)CO)C(=O)c2cc(NC(=O)CCC(F)(F)F)ccc2O[C@@H](C)CCCCO[C@@H]1CN(C)Cc1ccccc1,-30[16.7 µM],.,-2,-15,.,6[16.7 µM]
Cc1cc(-c2ccc(S(=O)(=O)N3CCN(C)CC3)s2)on1,5,-5,-1,43*,-7,9
CC(C)NC(=O)NCC[C@@H]1CC[C@H](NS(=O)(=O)c2ccc(-c3ccccc3)cc2)[C@@H](CO)O1,1[16.7 µM],.,-2,14,.,.
Cc1ccc(NC(=O)NNC(=O)c2cc3ccccc3cc2O)cc1,-15,93*,0,14,0,.
CCCNC(=O)N1CC2(CCN(CC3CC3)CC2)c2c(n(C)c3cc(OC)ccc23)[C@H]1CO,.,.,.,8,.,.
COc1ccccc1NC(=O)CCNS(=O)(=O)c1ccc2c(c1)CC(C)N2C(=O)C1CC1 (stereo not given),6,2,-1,-3,-8,-2
Cn1c(=O)[nH]c(=O)c2c1nc(N1CCNCC1)n2Cc1cccc2ccccc12,58*,3,0,.,4,-6
C[C@H]1CN([C@@H](C)CO)C(=O)Cc2cc(NC(=O)C3CC3)ccc2O[C@H]1CN(C)Cc1ccc(-c2ccccc2)cc1,-65[16.7 µM],.,112*,-7,.,1[16.7 µM]
O=C(Nc1nc(-c2ccccc2)cs1)C1CCCN(S(=O)(=O)c2ccccc2)C1 (stereo not given),97*,2,1,-1,3,-4
CC(=O)N(C)C[C@@H]1Oc2cc(C3=CCCC3)ccc2S(=O)(=O)N([C@H](C)CO)C[C@H]1C,6[16.7 µM],.,10,7,.,0[16.7 µM]
CCOC(=O)CSc1nc2ccccc2c(=O)n1CC1CCC(C(=O)NCc2ccco2)CC1 (stereo not given),23,-1,.,14,-7,138*
SMILES,Env fusion inh,dFosB activator,Cneo AK release,INS-1E GSIS act,Rtt109 HAT inh,miR-122 sensor
C/C=C/c1ccc(C2[C@@H]3CN(C(=O)Nc4ccc(C(F)(F)F)cc4)C[C@H]2N3)cc1 (stereo not given in full),.,.,.,190*!,.,.
O=S(=O)(c1ccc(F)cc1)c1nc(-c2ccco2)oc1Nc1ccccc1,66*,-2,-2,1,-5,30
C/C(=N\NC1=NCCN1)c1ccc(N)c([N+](=O)[O-])c1,2,4,.,6,1,.
O=C(Nc1ccccc1F)N[C@@H]1CC[C@H](CCNS(=O)(=O)c2ccccc2)O[C@H]1CO,-12[16.7 µM],.,1,-1,.,.
O=C(C[C@H]1C=C[C@@H](NC(=O)C2CC2)[C@@H](CO)O1)Nc1nccs1,-23[16.7 µM],.,3,5,.,.
COc1ccc(/C=N/OCC(=O)NC(c2ccccc2)c2ccccc2)cc1OC,62*,-2,.,-62,7,.
COc1ccc2c3c([nH]c2c1)[C@H](CO)N(Cc1ccccc1)CC31CCN(CC2CC2)CC1,.,.,.,14,.,.
C/C(Cl)=C\Cn1c(N2CCCC2)nc2c1c(=O)[nH]c(=O)n2C,.,-4,1,49*,0,-10
COc1ccc(S(=O)(=O)Nc2ccc(S(=O)(=O)N3CCCCC3)cc2)cc1C,-104,-7,1,-1,9,251*
Cc1ccc(-c2csc(NC(=O)Cn3cnc4c3c(=O)n(C)c(=O)n4C)n2)cc1C,2,-2,-1,.,1,-5
CC(=O)c1ccccc1C(=O)N1CCCC(N2CCN(Cc3ccc4c(c3)OCO4)CC2)C1 (stereo not given),-9,0,3,36,4,-1
COc1ccc(N2C(=O)c3ccccc3NC(=O)C2C(=O)NCCc2ccccc2F)cc1 (stereo not given),58*,.,.,-24,.,.
COC(=O)c1ccc(/C=C(/NC(=O)c2ccccc2)C(=O)N2CCOCC2)cc1,4,-2,-1,20,-17,-4
C[C@@H]1CCCCO[C@H](CN(C)Cc2ccc3c(c2)OCO3)[C@H](C)CN([C@H](C)CO)C(=O)c2cc(NC(=O)Nc3ccccc3)ccc2O1,9[16.7 µM],.,0,-22,.,2[16.7 µM]
C[C@@H]1CCCCO[C@H](CN(C)Cc2ccc(C(F)(F)F)cc2)[C@@H](C)CN([C@@H](C)CO)C(=O)c2cc(NC(=O)c3ccccc3)ccc2O1,14[16.7 µM],.,-1,-8,.,-6[16.7 µM]
COc1ccc(-c2cc3c(=O)n(CC(=O)Nc4cccc(Cl)c4)nc(C)n3n2)cc1,15,24*,-2,20,-5,-12
Cc1ccccc1S(=O)(=O)N[C@H]1CC[C@H](CCNS(=O)(=O)c2cccc(F)c2)O[C@H]1CO,-20[16.7 µM],.,93*,-7,.,.
